{"source": "ChEMBL document CHEMBL4513216", "about": "“Probing the Open Global Health Chemical Diversity Library for Multistage-Active Starting Points for Next-Generation Antimalarials” (ACS Infect Dis, 2020)", "assay": "Toxicity liver stage against HepG2, at 10uM", "assay_type": "cell-based", "set-up": "test concentration 10 uM, cell line HepG2-A16-CD81EGFP", "conditions": "human, HepG2-A16-CD81EGFP cells; read-out: INHIBITION", "method_in_brief": "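Uninfected HepG2-A16-CD81EGFP cells, 3 × 10^3 per well, 1536-well, plated on prespotted compound at 10 μM final, parasite-free screening media added to match infected plates; puromycin 10 μM positive, DMSO 0.5% negative; run in parallel with 48 h PbLuc assay at 37 °C, 5% CO2; viability by CellTiter-Glo luminescence, normalized to controls.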", "data": [{"smiles": "CCc1nccn1CCC(=O)N1CC[C@@H](c2ccc(F)cc2)[C@H](O)C1", "values": [{"measurement": "cytotoxicity at 10 µM", "result": -7.79, "unit": "%"}]}, {"smiles": "O=C(CC1CCCC1)N1CCC2(CC1)[C@H](O)C[C@@H]2O", "values": [{"measurement": "cytotoxicity at 10 µM", "result": 2.3, "unit": "%"}]}, {"smiles": "Cc1cccc(-n2nc(CC(C)C)nc2CCn2ccc(=O)[nH]c2=O)c1", "values": [{"measurement": "cytotoxicity at 10 µM", "result": -3.7, "unit": "%"}]}, {"smiles": "CCS(=O)(=O)N1CC[C@@H]2[C@@H](CCC(=O)N2CCc2ccccc2)C1", "values": [{"measurement": "cytotoxicity at 10 µM", "result": 0.86, "unit": "%"}]}, {"smiles": "COc1ccc([C@@H]2CN(Cc3ccncc3)C[C@H]2N(C)C)cc1", "values": [{"measurement": "cytotoxicity at 10 µM", "result": -2.52, "unit": "%"}]}, {"smiles": "CCc1nc2c(c(NCc3nc(-c4cccnc4)no3)n1)CCNCC2", "values": [{"measurement": "cytotoxicity at 10 µM", "result": 5.85, "unit": "%"}]}, {"smiles": "Cc1cc(C)c2[nH]c(CN3CCCC(N4CCOCC4)C3)cc(=O)c2c1", "note": "(stereo not given)", "values": [{"measurement": "cytotoxicity at 10 µM", "result": -1.78, "unit": "%"}]}, {"smiles": "COc1ccc(-c2noc(Cn3cc4c(n3)CCC4)n2)c(OC)c1OC", "values": [{"measurement": "cytotoxicity at 10 µM", "result": 4.7, "unit": "%"}]}, {"smiles": "CN(C)c1ccccc1C(=O)N1CCCC(c2cccc(C(=O)O)c2)C1", "note": "(stereo not given)", "values": [{"measurement": "cytotoxicity at 10 µM", "result": -6.11, "unit": "%"}]}, {"smiles": "CC(C)OCCCNC(=O)C1CCC(=O)N(C2CCCC2)C1", "note": "(stereo not given)", "values": [{"measurement": "cytotoxicity at 10 µM", "result": -5.92, "unit": "%"}]}, {"smiles": "Cc1ncc(C(=O)N2C[C@H](CO)C[C@H](CN3CCOCC3)C2)c(=O)[nH]1", "values": [{"measurement": "cytotoxicity at 10 µM", "result": -10.4, "unit": "%"}]}, {"smiles": "CCN(CC)C(=O)[C@@H]1C[C@@H](N)CN1c1nc(N2CCCC2)nc(C)c1C", "values": [{"measurement": "cytotoxicity at 10 µM", "result": -6.9, "unit": "%"}]}, {"smiles": "CC(Cc1ccccn1)N(C)C(=O)c1ncc[nH]1", "note": "(stereo not given)", "values": [{"measurement": "cytotoxicity at 10 µM", "result": 3.04, "unit": "%"}]}, {"smiles": "c1coc(-c2nc(CNC3CCC4(CCNCC4)CC3)no2)c1", "values": [{"measurement": "cytotoxicity at 10 µM", "result": -15.8, "unit": "%"}]}, {"smiles": "CC(O)CN1CC2(CCC1=O)CCN(Cc1cc(F)ccc1Cl)CC2", "note": "(stereo not given)", "values": [{"measurement": "cytotoxicity at 10 µM", "result": 6.89, "unit": "%"}]}, {"smiles": "COc1ccc(Cl)cc1S(=O)(=O)N(C)CC(=O)Nc1cccnc1", "values": [{"measurement": "cytotoxicity at 10 µM", "result": 0.192, "unit": "%"}]}, {"smiles": "COc1ccc(Cl)cc1S(=O)(=O)N(C)CC(=O)Nc1ccccc1", "values": [{"measurement": "cytotoxicity at 10 µM", "result": -2.76, "unit": "%"}]}, {"smiles": "Cc1nc(CCN(C)C(=O)CN2CCCCCC2)no1", "values": [{"measurement": "cytotoxicity at 10 µM", "result": 5.33, "unit": "%"}]}, {"smiles": "COc1cccc(-n2cc(CN(C)C(=O)c3cnc(O)cn3)cn2)c1", "values": [{"measurement": "cytotoxicity at 10 µM", "result": -14.7, "unit": "%"}]}, {"smiles": "CNCC(=O)N1CCCC(c2cccc(Nc3nc(C)cc(C)n3)n2)C1", "note": "(stereo not given)", "values": [{"measurement": "cytotoxicity at 10 µM", "result": -5.07, "unit": "%"}]}, {"smiles": "Cc1cccc(-c2nc(C)nn2CC(=O)NC(C)C2CC2)c1", "note": "(stereo not given)", "values": [{"measurement": "cytotoxicity at 10 µM", "result": -0.502, "unit": "%"}]}, {"smiles": "CCc1nccn1C1CCCN(C(=O)c2ccc(-n3ccnc3)cc2)C1", "note": "(stereo not given)", "values": [{"measurement": "cytotoxicity at 10 µM", "result": -10.8, "unit": "%"}]}, {"smiles": "CC1CCCN(Cc2ccc(OCc3nccn3C)cc2)C1", "note": "(stereo not given)", "values": [{"measurement": "cytotoxicity at 10 µM", "result": -11.8, "unit": "%"}]}, {"smiles": "Cc1cccc(CNC(=O)CCc2c(C)nc3cc(O)nn3c2C)n1", "values": [{"measurement": "cytotoxicity at 10 µM", "result": -4.03, "unit": "%"}]}, {"smiles": "Cc1cc(CN2CCC(N(C)Cc3noc(C4CC4)n3)C2)no1", "note": "(stereo not given)", "values": [{"measurement": "cytotoxicity at 10 µM", "result": 5.35, "unit": "%"}]}, {"smiles": "Cc1csc(CNC(=O)N2CCN(Cc3ccco3)CC2)n1", "values": [{"measurement": "cytotoxicity at 10 µM", "result": 0.702, "unit": "%"}]}, {"smiles": "Cc1nccc(-c2cccc(NCC(=O)N3CCOCC3)c2)n1", "values": [{"measurement": "cytotoxicity at 10 µM", "result": -0.269, "unit": "%"}]}, {"smiles": "CN(Cc1cccc(O)c1)C(=O)Nc1cccnc1N1CCCC1", "values": [{"measurement": "cytotoxicity at 10 µM", "result": -0.565, "unit": "%"}]}, {"smiles": "O=C1COc2cc(C(=O)NS(=O)(=O)c3ccc(F)cc3F)ccc2N1", "values": [{"measurement": "cytotoxicity at 10 µM", "result": -6.21, "unit": "%"}]}, {"smiles": "COc1ncccc1C(=O)NC1CCOc2ccccc21", "note": "(stereo not given)", "values": [{"measurement": "cytotoxicity at 10 µM", "result": -6.25, "unit": "%"}]}, {"smiles": "Cc1ccc(CNCC2CNc3cc(C)nn3C2)cn1", "note": "(stereo not given)", "values": [{"measurement": "cytotoxicity at 10 µM", "result": -7.07, "unit": "%"}]}, {"smiles": "Cc1ccc(NC2CCN(C(=O)CCOCC(F)(F)F)CC2)nn1", "values": [{"measurement": "cytotoxicity at 10 µM", "result": -2.78, "unit": "%"}]}, {"smiles": "CN1CCCN(C(=O)NCCOc2ccc3c(c2)OCO3)CC1", "values": [{"measurement": "cytotoxicity at 10 µM", "result": -17.5, "unit": "%"}]}, {"smiles": "CC(=O)N1CCN(CC(C)(O)c2cccc(C(F)(F)F)c2)CC1", "note": "(stereo not given)", "values": [{"measurement": "cytotoxicity at 10 µM", "result": -14.6, "unit": "%"}]}, {"smiles": "COc1ccccc1CC(=O)NS(C)(=O)=O", "values": [{"measurement": "cytotoxicity at 10 µM", "result": -7.31, "unit": "%"}]}, {"smiles": "O=C(O)c1cc(NS(=O)(=O)c2cccc(Cl)c2F)ccc1Cl", "values": [{"measurement": "cytotoxicity at 10 µM", "result": -4.92, "unit": "%"}]}, {"smiles": "CCn1nc2c(cc1=O)CN(Cc1nc(CCOC)no1)CC2", "values": [{"measurement": "cytotoxicity at 10 µM", "result": -9.24, "unit": "%"}]}, {"smiles": "COc1cc(CNCc2c(C(C)C)nn(C)c2N(C)C)ccn1", "values": [{"measurement": "cytotoxicity at 10 µM", "result": 0.504, "unit": "%"}]}, {"smiles": "Cn1nc2c(cc1=O)CN(Cc1nnc(C3CC3)o1)CC2", "values": [{"measurement": "cytotoxicity at 10 µM", "result": 4.28, "unit": "%"}]}, {"smiles": "Cc1ccc(-c2ccccc2CC2CNCCNC2=O)c(C)c1", "note": "(stereo not given)", "values": [{"measurement": "cytotoxicity at 10 µM", "result": -1.18, "unit": "%"}]}, {"smiles": "CCc1ccc(NC(=O)N2Cc3c(CN(C)C)nn(C)c3C2)cc1", "values": [{"measurement": "cytotoxicity at 10 µM", "result": 5.62, "unit": "%"}]}, {"smiles": "COc1cc(N2CCc3ncnc(-c4ccncc4)c3CC2)ncn1", "values": [{"measurement": "cytotoxicity at 10 µM", "result": 9.85, "unit": "%"}]}, {"smiles": "O=C1COC2(CCN(Cc3nccs3)CC2)CN1CC1CC1", "values": [{"measurement": "cytotoxicity at 10 µM", "result": 4.38, "unit": "%"}]}, {"smiles": "FC1(F)CCNCC12CCN(c1cccnc1)C2", "note": "(stereo not given)", "values": [{"measurement": "cytotoxicity at 10 µM", "result": 5.8, "unit": "%"}]}, {"smiles": "COc1cc2cc(C)c(SCCN3CCCC3)nc2cc1OC", "values": [{"measurement": "cytotoxicity at 10 µM", "result": -7.48, "unit": "%"}]}, {"smiles": "CN(C)S(=O)(=O)N1CC[C@H]2OCC[C@@]2(COc2cccnc2)C1", "values": [{"measurement": "cytotoxicity at 10 µM", "result": 11.2, "unit": "%"}]}, {"smiles": "CCOCC1CN(Cc2ccc(OC)cc2)Cc2nn(CC3CC3)cc21", "note": "(stereo not given)", "values": [{"measurement": "cytotoxicity at 10 µM", "result": 18, "unit": "%"}]}, {"smiles": "Cc1ncsc1CN1C[C@@H]2COC[C@]2(C(=O)NCc2ccccn2)C1", "values": [{"measurement": "cytotoxicity at 10 µM", "result": -108, "unit": "%"}]}, {"smiles": "COCC(=O)NC1CC2(CCN(CCO)CC2)c2ccccc21", "note": "(stereo not given)", "values": [{"measurement": "cytotoxicity at 10 µM", "result": -109, "unit": "%"}]}, {"smiles": "CN(C)[C@@H]1CCN(S(=O)(=O)c2cn(C)cn2)[C@H]1Cc1cccnc1", "values": [{"measurement": "cytotoxicity at 10 µM", "result": 9.79, "unit": "%"}]}, {"smiles": "CCCS(=O)(=O)N1CCc2c(COCC)cncc2C1", "values": [{"measurement": "cytotoxicity at 10 µM", "result": 8.76, "unit": "%"}]}, {"smiles": "c1ccc(CCNCC2Cn3nncc3CO2)cc1", "note": "(stereo not given)", "values": [{"measurement": "cytotoxicity at 10 µM", "result": 7.61, "unit": "%"}]}, {"smiles": "O=C([C@H]1CCCO1)N1CC[C@H](O)[C@@H]1Cc1ccncc1", "values": [{"measurement": "cytotoxicity at 10 µM", "result": 6.38, "unit": "%"}]}, {"smiles": "CNC(=O)[C@H]1C[C@H]2OCC[C@H]2N(Cc2ccc(F)cc2)C1", "values": [{"measurement": "cytotoxicity at 10 µM", "result": 3.42, "unit": "%"}]}, {"smiles": "O=C(NC1CC1)C1[C@H]2CN(Cc3ccc(-c4cc[nH]n4)s3)C[C@@H]12", "note": "(stereo not given in full)", "values": [{"measurement": "cytotoxicity at 10 µM", "result": 6.27, "unit": "%"}]}]}
